# Assay results as given in ChEMBL document CHEMBL1148028, “Design and synthesis of urea and thiourea derivatives and their inhibitory activities on lipopolysaccharide-induced NO production” (Bioorg Med Chem Lett, 2007).
# Calls of active or inactive are those of the source. The calls are words filed in the database; no cut-off is given here.
# Tested on: RAW
# Test: Inhibition of iNOS protein expression in LPS-stimulated mouse RAW 264.7 cells at 10 uM after 20 hrs by Western blot analysis
# Type: functional, cell-based
# Settings: not given
# Summary of the method: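 Cells (1.5 × 10⁶ per 60-mm dish) given LPS (1 µg/mL) with or without compound for 20 h, then lysed. 20 µg lysate protein run on 8% SDS-PAGE, blotted to PVDF, probed for mouse iNOS and actin, ECL detection. iNOS band density normalized to actin; means ± SD of three densitometric analyses.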
row,SMILES,Activity
1,CNC(=S)Nc1ccc(OCCn2c3ccccc3c3ccccc32)cc1,Active

# Tested on: RAW
# Test: Inhibition of LPS-induced NO production in RAW 264.7 cells at 0.1 uM after 20 hrs
# Type: functional
# Settings: Mus musculus
row,SMILES,inhibition at 0.1 µM [%]
1,N=C(N)NN [PIMAGEDINE],85

# Tested on: RAW
# Test: Inhibition of LPS-induced NO production in RAW 264.7 cells at 5 uM after 20 hrs
# Type: functional, cell-based
# Settings: Mus musculus
# Summary of the method: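 Cells plated in 10% FBS–DMEM for 24 h, then given 1% FBS medium with LPS (1 µg/mL) plus compound for 20 h. Accumulated nitrite assayed by Griess reaction (10 min, room temp), absorbance 570 nm, quantified by sodium nitrite calibration. Percent inhibition relative to LPS-only control, n = 3.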
IC50 [nM],SMILES,inhibition at 5 µM [%]
,CCN(C(N)=S)c1ccc(OCCn2c3ccccc3c3ccccc32)cc1,33
,CCN(C(N)=O)c1ccc(OCCn2c3ccccc3c3ccccc32)cc1,25
,NC(=S)N(CC1CC1)c1ccc(OCCn2c3ccccc3c3ccccc32)cc1,34
153,O=C(O)CNC(=S)Nc1ccc(OCCn2c3ccccc3c3ccccc32)cc1,87
,CCCNC(=O)Nc1ccc(OCCn2c3ccccc3c3ccccc32)cc1,14
,CN(C(N)=O)c1ccc(OCCn2c3ccccc3c3ccccc32)cc1,8
,CCNC(=O)Nc1ccc(OCCn2c3ccccc3c3ccccc32)cc1,30
,CC(C)NC(=O)Nc1ccc(OCCn2c3ccccc3c3ccccc32)cc1,15
,CCOC(=O)CNC(=O)Nc1ccc(OCCn2c3ccccc3c3ccccc32)cc1,38
3120,NC(=O)N(CC1CC1)c1ccc(OCCn2c3ccccc3c3ccccc32)cc1,61
901,CCNC(=S)Nc1ccc(OCCn2c3ccccc3c3ccccc32)cc1,90
5310,NC(=S)Nc1ccc(OCCn2c3ccccc3c3ccccc32)cc1,55
730,CNC(=S)Nc1ccc(OCCn2c3ccccc3c3ccccc32)cc1,80
,O=C(Nc1ccccc1)Nc1ccc(OCCn2c3ccccc3c3ccccc32)cc1,28
,NC(=O)Nc1ccc(OCCn2c3ccccc3c3ccccc32)cc1,24
,O=C(O)CNC(=O)Nc1ccc(OCCn2c3ccccc3c3ccccc32)cc1,43
,CCOC(=O)CNC(=S)Nc1ccc(OCCn2c3ccccc3c3ccccc32)cc1,41

# Tested on: RAW
# Test: Inhibition of iNOS mRna expression in LPS-stimulated mouse RAW 264.7 cells at 10 uM after 6 hrs by RT-PCR analysis
# Type: functional, cell-based
# Settings: not given
# Summary of the method: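 Cells (1.8 × 10⁶ per 60-mm dish) stimulated with LPS (1 µg/mL) with or without compound for 6 h, washed twice with PBS. Total RNA extracted with Trizol; iNOS and β-actin mRNA assessed by RT-PCR.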
row,SMILES,Activity
1,CNC(=S)Nc1ccc(OCCn2c3ccccc3c3ccccc32)cc1,Active
